INS promoter act: TRM-6 insulin promoter activation; TRM-6 cells, insulin promoter eGFP reporter, imaging; plate-scaled: unstimulated 0, stimulated control 100; activation, % at 2 µM; hit rate 0.81% among 130,000; AID 1296;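 active = activation at 2 µM above a set limit, confirmed on inspection of the cell images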;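 also: share of cells whose green reporter signal exceeds an intensity cutoff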
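Test system: human fetal islet-derived TRM-6 cells with tamoxifen-inducible insulin promoter–eGFP reporter; schedule: overnight tamoxifen, then two-day compound incubation at 37 °C; measured by: high-content imaging of fixed cells with Hoechst nuclear stain; evaluation: percent cells above green-intensity threshold, converted to percent activation versus plate controls; control set: stimulated and unstimulated wells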
Numbers stand for hits; – = inactive. The full list was thinned out, with hits kept by preference.

SMILES | INS promoter act
CCOC(=O)N1CCC(=NNc2ccnc3cc(Cl)ccc23)CC1 | 558.3
CCC(C)(C)NC(=O)C(c1cccn1C)N(C(=O)Cn1nnc2ccccc21)c1ccc(OC)cc1OC (configuration not stated) | –
O=C(Cn1[nH]c(=O)c2ccccc2c1=O)Nc1cccc(S(=O)(=O)N2CCCCCC2)c1 | –
CCCCOc1cccc(C(=O)NC(=S)Nc2cccc(C(F)(F)F)c2)c1 | –
O=C(CSc1nnc2n(C3CCCC3)c(=O)c3ccccc3n12)N1CCCCCC1 | 121
COc1ccccc1CNC(=S)Nc1ccc2nc(N3CCN(C)CC3)cc(C)c2c1 | –
CCOC(=O)C1=C(C)Nc2ccccc2N=C1NC(=O)Cc1ccc(Cl)c(Cl)c1 | –
Cc1ccc(-c2ccc(C(=O)O)c(C)n2)cc1 | 386
CCC(C)/C(C)=N/NC(=O)c1ccc(COc2ccc(Cl)c(C)c2)cc1 (configuration not stated) | –
COc1ccc(NC(=O)C2=C(C)Nc3ncnn3C2c2ccccc2C(F)(F)F)c(OC)c1 (configuration not stated) | 403.4
CC(=O)Nc1ccc(NC(=O)/C(Cl)=C/c2ccccc2)cc1 | –
Cn1c(COc2ccccc2)nnc1SCc1nc2ccccc2[nH]1 | –
Cc1ccc(-c2csc3ncnc(N4CCN(C(=O)c5ccccc5)CC4)c23)cc1 | –
CCC(CC)C(=O)Nc1cccc(C(=O)Nc2nccs2)c1 | 75.7
COc1ccc(C(=O)N2CCC(C(=O)O)CC2)cc1 | –
Cc1nn2c(-c3cccc(NC(=O)c4ccco4)c3)nnc2c2ccccc12 | –
CN(C)CCN(C(=O)c1cccc(Cl)c1)c1nc2c(Cl)cccc2s1 | –
CC(=O)N(c1ccc2oc(=O)sc2c1)S(=O)(=O)c1cccs1 | –
COc1ccc(N=C2S/C(=C\c3cccs3)C(=O)N2CC(C)C)cc1 | –
CC(C)(C)c1ccc(C(=O)N2CCCCCC2=O)cc1 | 585
N#Cc1cc(-c2ccccc2)c[nH]c1=O | –
CCOc1cc(Br)c(C=O)cc1OCC | –
O=C(CCN1C(=O)/C(=C/C=C/c2ccccc2)SC1=S)Nc1cccnc1 | –
COCC(C)n1c(C)cc(C(=O)CN2C(=O)NC(Cc3c[nH]c4ccccc34)C2=O)c1C (configuration not stated) | –
Nc1nc(SCC(=O)Nc2ccc(Br)cc2F)n[nH]1 | –
SMILES | INS promoter act
O=C1CC(N2C(=O)/C(=C/C=C/c3ccccc3)SC2=S)C(=O)N1c1ccccc1 (configuration not stated) | –
Oc1ccc(Cl)cc1C=Nc1ccc2c3c(cccc13)CC2 | –
Cc1cc(C(=O)CSc2nnc(-c3ccc(F)cc3)o2)c(C)n1CC1COc2ccccc2O1 (configuration not stated) | –
O=S(=O)(NCc1csc(-c2cccnc2)n1)c1cccs1 | –
O=C(CCn1cnc(-c2ccccc2)c1-c1ccccc1)N/N=C/c1ccccc1O | –
Cc1csc(SCc2nc3sc4c(c3c(=O)[nH]2)CCC4)n1 | –
O=C(CCCN1C(=O)CCC1=O)Nc1ccc2c(c1)OCCO2 | –
CC(c1ccccc1)N(NC(=O)C(O)(c1ccccc1)c1ccccc1)C(=O)c1ccccc1 (configuration not stated) | –
CC1CCCCC1NC(=O)COC(=O)C12CC3CC(CC(Cl)(C3)C1)C2 (configuration not stated) | –
CC1CCN(C(=O)CSCC(=O)Nc2nc(-c3cccs3)cs2)CC1 | –
Cc1ccc(C(=O)N/N=C/c2ccc([N+](=O)[O-])s2)cc1 | –
Cc1c(NS(=O)(=O)c2ccc(Br)s2)c(=O)n(-c2ccccc2)n1C | –
Cc1ccccc1CN1C(=O)CSc2ccc(C(=O)N3CCOCC3)cc21 | –
CCOC(=O)N1CCN(C(=O)CCSCCc2ccncc2)CC1 | –
ClCC1NCC(c2ccccc2Cl)c2c1[nH]c1ccccc21 (configuration not stated) | 586
CC1CCCCC1NC(=S)NC(=O)c1ccccc1Br (configuration not stated) | –
CCn1c(CC(=O)Nc2ccc(C)c(Cl)c2)nnc1SCC(=O)Nc1nc(C)cs1 | 450
CC(C(=O)NC1=NCCS1)N1C(=O)C2CC=CCC2C1=O (configuration not stated) | 121
CC(NC(=O)c1ccccc1)C(=O)OCC(=O)N1c2ccccc2Sc2ccccc21 (configuration not stated) | –
Cc1ccc(CNC(=O)C2CCN(S(=O)(=O)c3c(C)noc3C)CC2)cc1 | 75.9
COc1ccc(F)cc1S(=O)(=O)N1CCCN(S(=O)(=O)c2cc(F)ccc2OC)CC1 | –
CCOC(O)[C@H]1N[C@@H](c2ccc(Cl)cc2)[C@@H]([N+](=O)[O-])[C@@H]1c1ccccc1 (some centres not stated) | –
O=C(COC(=O)CN1C(=O)C2CCCCC2C1=O)Nc1cc(S(=O)(=O)N2CCOCC2)ccc1Cl (configuration not stated) | –
CC(C)(C)C(=O)COC(=O)CNC(=O)c1ccc(Oc2ccccc2)cc1 | –
COc1ccc(CC(=O)NNC(=O)CCc2ccccc2)cc1OC | –
SMILES | INS promoter act
COc1ccc(Cc2n[nH]c(=S)o2)cc1 | 478.6
O=C(CSCc1ccc(F)cc1)NCc1ccco1 | –
Cn1c(C(=O)c2ccccc2[N+](=O)[O-])nc2ccccc21 | –
Cc1ccc(-n2c(C)cc(C)c(C#N)c2=O)cc1C | –
CN(C)C(=S)SCC(=O)Nc1cccc(C(F)(F)F)c1 | –
COc1cccc(C2/C(=C(\O)c3ccc4c(c3)OCCO4)C(=O)C(=O)N2CCCN(C)C)c1OC (configuration not stated) | –
